A1 inh: inhibitors of the anti-apoptotic protein A1, read as caspase activation; MEF A1-2A-BIM cells, Caspase-Glo 3/7 luminescence, 3 h; percent of clofoctol response, vehicle zero; caspase activation, % (concentration not given with the values); actives 0.066% (n = 330,000); AID 2462;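 active means over half of replicate activation scores above 10%, or exactly half above 10 with the replicate mean above 10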
CHOP inh: CHOP inhibition in unfolded protein response | actives 3.8% (n = 220,000) | inhibition, % at 10 µM | AID 2732 | CHO-K1 CHOP-promoter luciferase, tunicamycin-induced, 15-18 h;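 active means compounds that reduced the stress-induced luciferase reporter signal by more than about 70% of percent inhibition, limit read from the data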;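 further: 0% = tunicamycin plus vehicle and 100% = wells without tunicamycin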
XBP1 UPR activ: adaptive UPR (XBP1) activation; CHO-XBP1 luciferase reporter, IRE1-XBP1 UPR activation, luminescence; percent of tunicamycin response, DMSO as zero; activation, % at 20 µM; actives 0.33% (n = 330,000);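 active means versus positive control, 20 µM dose yields 30% or more activation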;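 further: 100% = tunicamycin at 10 µg/mL and 0% = DMSO only wells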
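Material: CHO-XBP1 cells stably carrying IRE1-XBP1-driven luciferase reporter | Medium: F12 with 10% serum | Compound dosing: 20 µM single concentration, DMSO 1% | Incubation: Overnight seeding at 37 °C, 6 h compound treatment at 37 °C | Detection: Steady-Glo luminescence read | Read-out basis: % activation of reporter signal versus tunicamycin and DMSO controls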
UPR CHOP act: apoptotic UPR (CHOP) activation; CHO-CHOP luciferase reporter, luminescence; percent of tunicamycin response over DMSO baseline; activation, % at 10 µM; actives 0.34% (n = 330,000); AID 449763;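 active means at 10 µM dose, activation of 40% or more, normalized to positive control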;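 further: 100% = tunicamycin at 10 µg/mL and 0% = DMSO alone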
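System: CHO-CHOP luciferase reporter cell line; amount: 500 cells/well; buffer or medium: F12 medium containing 10% fetal bovine serum; incubation: 6 h compound exposure at 37 °C after overnight seeding; measured by: luciferase luminescence after 10 min with Steady-Glo reagent; evaluation: % reporter activation, DMSO baseline versus tunicamycin full activation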
CHOP confirm: confirmation of CHOP induction inhibitors | shares compounds with CHOP inh | CHO-CHOP promoter luciferase reporter, tunicamycin-induced, luminescence | inhibition, % at 10 µM | actives 45% (n = 2,100);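 active means mean of three repeat readings of reporter signal inhibition above a set limit, cut at about 70% in these data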;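 further: 0% = tunicamycin plus vehicle and 100% = wells lacking tunicamycin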
UPR CHOP confirm: apoptotic UPR (CHOP) activation, confirmed | shares compounds with UPR CHOP act | CHO-CHOP cells, CHOP-luciferase reporter luminescence; percent of tunicamycin response, DMSO as zero | activation, % at 10 µM | actives 64% (n = 1,000) | AID 463112; in the data active means activation above about 33%;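 further: 0% = DMSO wells and 100% = tunicamycin 10 µg/mL wells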
Active calls of the source: *; . = not tested or not shown. The entries come from a sample that favours hits as a whole.

SMILES	A1 inh	CHOP inh	XBP1 UPR activ	UPR CHOP act	CHOP confirm	others
Cc1cccc(C)c1OCC(=O)N=Nc1c(O)[nH]c2ccc(Br)cc12	1	-10	24	1	.
O=C(O)c1ccc(S(=O)(=O)NCC2CCCCC2)cc1	1	.	-3	-1	.
COc1ccc(F)cc1S(=O)(=O)N1CCN(Cc2ccc3c(c2)OCO3)CC1	0	27	1	1	.
CC(=O)SC(C[N+](=O)[O-])c1cn(C(C)=O)c2ccccc12 (stereo not given)	0	106*	0	159*	-60	UPR CHOP confirm=-10
CC(C)c1ccc(N2C(=O)CC(Sc3ncn[nH]3)C2=O)cc1 (stereo not given)	-1	-52	0	2	.
COC(=O)c1c(NC(=S)NN2CCOCC2)sc2c1CCCC2	0	23	4	-2	.
CCOC(=O)COc1ccccc1/C=C\[N+](=O)[O-]	3	107*	.	.	86*
CC1CCCCN1C(=O)CSc1nc2c(c(=O)n(C)c(=O)n2C)n1C (stereo not given)	0	.	-8	2	.
CC(C)(C)C(=O)Nc1ccccc1N1CCN(c2ccc(F)cc2)CC1	0	.	-4	0	.
CN(C)CC(C(=O)c1ccccc1)c1ccccc1 (stereo not given)	-1	.	-3	159*	42	UPR CHOP confirm=41*
CCCCCc1ccc(OCCC[n+]2ccccc2)c(CCCCC)c1	0	9	5	0	.
COc1cc(C(=O)NCCCC2CCCC2)ccc1OC1CCN(C(C)=O)CC1	.	.	1	1	.
Cc1ccc(NC(=S)NCCSc2ccc(Cl)cc2)cc1	0	-13	1	2	.
CCOc1ccc(/C(=N\O)C(C)NO)cc1 (stereo not given)	1	104*	0	0	2
COc1cccc(CN2CCNC(=O)C2CC(=O)NCCN2CCCCC2=O)c1 (stereo not given)	.	.	-2	3	.
Cc1sc(NC(=O)c2cccc([N+](=O)[O-])c2)c(C(N)=O)c1-c1ccc(C(C)(C)C)cc1	0	107*	-1	10	139*
COc1ccc(-n2c(COc3cccc4cccnc34)nnc2SCC(=O)O)cc1	1	3	-3	1	.
CC1CCCCN1C(=O)CSc1nnc(-c2ccccc2O)o1 (stereo not given)	0	.	-4	6	.
CC(C)(C)N1CSC(=S)N(Cc2ccccc2)C1	1	1	-1	86*	.	UPR CHOP confirm=82*
CCCC1/C(=N/O)CC(c2ccccc2)NC1c1ccccc1 (stereo not given)	0	106*	-7	-1	35
Cc1ccc(-c2cc3c(nn2)-c2ccccc2C3=O)cc1	-8	101*	-6	-9	108*
O=C(CSc1ccc(Cl)cc1)Nc1cccc(-c2nc3ccccc3[nH]2)c1	0	99*	2	1	-55
O=C(COc1c(Br)cc(Br)cc1Br)N/N=C/c1ccco1	0	.	2	0	.
Cc1ccc(NC2=C(Cl)C(=O)c3ccccc3C2=O)cc1	-1	7	.	.	.
Cc1ccc(NCCC(=O)c2cccs2)cc1C	-4	5	0	5	.
SMILES	A1 inh	CHOP inh	XBP1 UPR activ	UPR CHOP act	CHOP confirm	others
CCN1C(=O)/C(=C\c2ccc(F)cc2)N=C1SCC(=O)NCc1ccco1	0	13	-2	6	.
Cc1cccc(/C=N/Nc2ccc3ccccc3n2)c1	-9	97*	-13	-8	99*
Cc1ccc(/C=N/NC(=O)CCCOc2ccc(Cl)cc2Cl)cc1	0	100*	-1	0	106*
O=C(NC(c1ccc(Cl)cc1)c1cc(Cl)c2cccnc2c1O)c1cccnc1 (stereo not given)	0	110*	.	.	38
Cc1nnc(NC(=O)c2sc3nc(-c4cccs4)cc(C(F)(F)F)c3c2N)s1	-1	106*	-6	-5	94*
C=C(C)C(=O)OC1(C(F)(F)F)Oc2cc(C)ccc2NC1=O (stereo not given)	1	109*	-5	45*	116*	UPR CHOP confirm=20
O=C(Nc1nc(-c2ccccc2)cs1)c1ccc2c(c1)S(=O)(=O)c1ccccc1C2=O	1	16	0	1	.
C=C1C(=O)C=C[C@]2(C)C[C@@H]3OC(=O)[C@](C)(O)[C@H]3C[C@@H]12	1	36	3	59*	.	UPR CHOP confirm=56*
CC[C@@H](C)[C@H](NC(=O)OC(C)(C)C)c1nnc(S(=O)(=O)Cc2cc(C)ccc2C)o1	-1	115*	-16	225*	123*	UPR CHOP confirm=100*
COC(=O)CSC1=C(C#N)C(=O)NC(c2ccccc2)S1 (stereo not given)	-1	99*	-3	88*	51	UPR CHOP confirm=29
CSc1ccc(CN(C)CC(=O)Nc2ccccc2Br)cc1	1	57	-3	2	.
CCOc1ccc(-c2nnn(CC(=O)NCc3ccco3)n2)cc1	-1	27	-2	3	.
CCCCC(=O)/C=C/n1c(=S)oc2ccccc21	0	108*	-1	120*	3	UPR CHOP confirm=21
CCn1c(CSc2nc3ccccc3s2)nnc1SCC(=O)c1ccc(O)c(O)c1	0	32	12	47*	.	UPR CHOP confirm=0
COc1ccccc1NC(=O)C(=O)N/N=C(\C)CC(=O)Nc1ccc(OCc2ccccc2)cc1	-2	64	2	-1	.
COc1cc2c(cc1OC)C(c1ccccc1C(F)(F)F)CC(=O)N2 (stereo not given)	0	.	-4	-3	.
Cc1ccc(-n2c(C)nc3c(cnn3-c3ccc(F)cc3)c2=O)cc1	0	48	-2	8	.
COc1cc(C2/C(=C(\O)c3ccc4c(c3)CC(C)O4)C(=O)C(=O)N2CCN2CCOCC2)cc(OC)c1OC (stereo not given)	0	.	0	2	.
O=C1c2cccc3c([N+](=O)[O-])ccc(c23)C(=O)N1Cc1cccnc1	.	110*	.	.	-203
O=C(N/N=C/c1cccc(O)c1)c1ccc(COc2ccc3c(c2)CCC3)o1	0	109*	-2	3	-4
CC(C)(C)c1cnnn1-c1ccc(C(=O)CCl)cc1	2	111*	-5	56*	-67	UPR CHOP confirm=-11
Cc1cc(C(=O)CCl)c(C)n1-c1cccc(S(=O)(=O)N2CCOCC2)c1	1	103*	-5	207*	76*	UPR CHOP confirm=64*
O=C(c1ccc(Cl)cc1)N1CCC(O)(CSc2ccc(Cl)cc2Cl)CC1	2	109*	-2	0	87*

Screening results (PubChem)
